Measured values as given in ChEMBL document CHEMBL1156119 (J Med Chem, 2009).
Activity calls are given as the source filed them. No cut-off for these calls is given here.

Assays:
[1] = Antiprion activity against Scrapie prion protein-mediated scrapie in mouse SMB cells assessed as remaining PrP-Sc level after 5 days by Bradford assay; type: cell-based; conditions: 120 h
Method in brief: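 Same SMB dot-blot protocol with 5-day exposure. Compounds were rescreened over a range of concentrations to fit an EC₅₀ from dose-response curves. Each determination was run in triplicate, in at least two independent experiments. PrP^Sc was measured relative to an untreated DMSO-only control.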

[2] = molecular target: Major prion protein (Mus musculus) (UniProt P04925); assay: Binding affinity to mouse PrP up to 40 uM by surface plasmon resonance assay
Sequence of Major prion protein (Mus musculus) (P04925 whole entry): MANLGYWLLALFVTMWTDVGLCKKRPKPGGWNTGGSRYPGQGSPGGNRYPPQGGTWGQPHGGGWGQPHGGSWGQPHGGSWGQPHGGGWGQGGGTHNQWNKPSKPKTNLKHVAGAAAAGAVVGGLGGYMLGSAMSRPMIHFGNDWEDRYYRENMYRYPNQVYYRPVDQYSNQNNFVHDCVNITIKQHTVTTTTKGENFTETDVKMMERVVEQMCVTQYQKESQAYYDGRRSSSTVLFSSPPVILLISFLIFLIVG

[3] = tested on: SMB; assay: Antiprion activity against Scrapie prion protein-mediated scrapie in mouse SMB cells assessed as remaining PrP-Sc level at 1 uM after 5 days by Bradford assay relative to control; type: cell-based
Method in brief: (§1)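 Compound DMSO stocks were diluted via HBSS into medium and applied for 5 days. Lysates of ~30-40 μg protein/well were dot-blotted, digested with proteinase K at 75 μg mL⁻¹ (1 h, 37 °C) and denatured in 1.8 M guanidine thiocyanate. Read-out was %PrP^Sc versus DMSO-only control, in triplicate.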

[4] = molecular target: Major prion protein (Homo sapiens) (UniProt P04156); assay: Binding affinity to human PrP up to 40 uM by surface plasmon resonance assay
[5] = Cytotoxicity against mouse SMB cells at 20 uM after 5 days by MTT assay; type: cell-based; conditions: 120 h
Method in brief: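 SMB cells were seeded at 3 × 10⁴ cells/well and attached for 24 h. Compound was added from DMSO stock diluted through HBSS into the medium, and cells were exposed for 5 days. Viability was read by MTT assay following the standard reagent protocol.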

[6] = tested on: SMB; assay: Antiprion activity against Scrapie prion protein-mediated scrapie in mouse SMB cells assessed as remaining PrP-Sc level at 20 uM after 5 days by Bradford assay relative to control; type: cell-based
Method in brief: as §1, with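 “SMB scrapie-infected mouse cells, non-neuronal, in medium 199 with 10% newborn calf and 5% fetal calf serum, seeded at 3 × 10⁴ cells/well and attached for 24 h. Compound” for “Compound”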

[7] = tested on: SMB; assay: Antiprion activity against Scrapie prion protein-mediated scrapie in mouse SMB cells assessed as remaining PrP-Sc level at 10 uM after 5 days by Bradford assay relative to control; type: cell-based
Method in brief: as §1, with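 “SMB scrapie-infected mouse cells, non-neuronal, in medium 199 with 10% newborn calf and 5% fetal calf serum, seeded at 3 × 10⁴ cells/well and attached for 24 h. Compound” for “Compound”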

Compound | EC50 [1] | Remaining PrP-Sc level [6] | also measured
COc1ccc(NC(=O)C(=O)c2c[nH]c3ccccc23)cc1 | 11 nM | – | Activity [2]: inactive; Activity [3]: 6.7%; Activity [4]: inactive
Cn1cc(C(=O)C(=O)Nc2cccc(C#N)c2)c2ccccc21 | – | 91.2% | Activity [5]: Toxic
O=C(Nc1cccc(O)c1)C(=O)c1c[nH]c2ccccc12 | 820 nM | – | Activity [3]: 52.4%
Cc1[nH]c2ccccc2c1C(=O)C(=O)Nc1cccc(CO)c1 | – | 80.8% | –
N#Cc1cccc(NC(=O)C(=O)c2c[nH]c3ccccc23)c1 | – | 70.1% | –
Cc1[nH]c2ccccc2c1C(=O)C(=O)Nc1cnc2ccccc2c1 | – | 87.6% | Activity [5]: Toxic
CCc1cccc(NC(=O)C(=O)c2c[nH]c3ccccc23)c1 | 12100 nM | – | Remaining PrP-Sc level [7]: 37.9%
Cc1[nH]c2ccccc2c1C(=O)C(=O)Nc1ccccc1 | – | – | Remaining PrP-Sc level [7]: 41.6%
Cn1cc(C(=O)C(=O)Nc2cccc(CO)c2)c2ccccc21 | – | 137% | –
O=C(Nc1cc(F)c(F)c(F)c1)C(=O)c1c[nH]c2ccccc12 | – | 62.5% | –
O=C(Nc1cccc2c(O)cccc12)C(=O)c1c[nH]c2ccccc12 | – | 101% | –
COc1ccccc1NC(=O)C(=O)c1c[nH]c2ccccc12 | – | – | Activity [5]: Toxic; Remaining PrP-Sc level [7]: 140%
O=C(Nc1ccc(F)cc1)C(=O)c1c[nH]c2ccccc12 | 64 nM | – | Activity [3]: 10.3%
Cc1cccc(NC(=O)C(=O)c2c[nH]c3ccccc23)c1 | 6350 nM | – | Remaining PrP-Sc level [7]: 21.7%
O=C(NCc1cccnc1)C(=O)c1c[nH]c2ccccc12 | – | 107% | –
CC(=O)c1cccc(NC(=O)C(=O)c2cn(C)c3ccccc23)c1 | – | 157% | –
O=C(Nc1cccc(Oc2ccccc2)c1)C(=O)c1c[nH]c2ccccc12 | – | 98.3% | –
O=C(NCc1ccco1)C(=O)c1c[nH]c2ccccc12 | – | 95.2% | –
COc1cccc(NC(=O)C(=O)c2c(C)[nH]c3ccccc23)c1 | – | 133% | –
COc1ccc(CNC(=O)C(=O)c2c[nH]c3ccccc23)cc1OC | 520 nM | – | Activity [3]: 19.3%
O=C(Nc1cccc(CO)c1)C(=O)c1c[nH]c2ccccc12 | 14800 nM | – | Remaining PrP-Sc level [7]: 17.6%
Cc1[nH]c2ccccc2c1C(=O)C(=O)Nc1cccc2c(O)cccc12 | – | – | Activity [5]: Toxic

Compound | EC50 [1] | Remaining PrP-Sc level [6] | also measured
CC(=O)c1cccc(NC(=O)C(=O)c2c(C)[nH]c3ccccc23)c1 | – | 84.4% | –
CCc1cccc(NC(=O)C(=O)c2c(C)[nH]c3ccccc23)c1 | – | 78.8% | –
O=C(C(=O)N1CCOCC1)c1c[nH]c2ccccc12 | – | 80.3% | –
COc1ccc(NC(=O)C(=O)c2c(C)[nH]c3ccccc23)cc1 | – | 72.4% | –
Cc1ccccc1NC(=O)C(=O)c1c[nH]c2ccccc12 | – | 93.8% | –
COc1ccc(NC(=O)C(=O)c2cn(C)c3ccccc23)cc1 | 68 nM | – | Activity [3]: 11.6%
Cn1cc(C(=O)C(=O)Nc2cccc(F)c2)c2ccccc21 | – | 11.6% | –
Cn1cc(C(=O)C(=O)Nc2cnc3ccccc3c2)c2ccccc21 | – | 102% | Activity [5]: Toxic
O=C(Nc1ccc(Cl)cc1)C(=O)c1c[nH]c2ccccc12 | 65 nM | – | Activity [3]: 5.9%
CC(=O)c1cccc(NC(=O)C(=O)c2c[nH]c3ccccc23)c1 | – | – | Remaining PrP-Sc level [7]: 98.8%
COc1cccc(CNC(=O)C(=O)c2c[nH]c3ccccc23)c1 | – | 104% | –
COc1cc(NC(=O)C(=O)c2c[nH]c3ccccc23)cc(OC)c1OC | – | 143% | –
O=C(Nc1ccccc1Cl)C(=O)c1c[nH]c2ccccc12 | – | 85.4% | –
CCCCNC(=O)C(=O)c1c[nH]c2ccccc12 | – | 80.8% | –
COc1cc(NC(=O)C(=O)c2c[nH]c3ccccc23)cc(OC)c1 | – | 75.4% | –
O=C(Nc1cccc2ccc(O)cc12)C(=O)c1c[nH]c2ccccc12 | – | 115% | –
Cc1ccc(NC(=O)C(=O)c2c[nH]c3ccccc23)cc1 | 130 nM | – | Activity [3]: 4.1%
Cn1cc(C(=O)C(=O)Nc2ccccc2)c2ccccc21 | 6900 nM | 81.4% | –
Cc1[nH]c2ccccc2c1C(=O)C(=O)Nc1ccc(O)cc1 | – | 83.1% | –
COc1cc(NC(=O)C(=O)c2cn(C)c3ccccc23)ncn1 | – | – | Remaining PrP-Sc level [7]: 86.4%
Cn1cc(C(=O)C(=O)N2CCOCC2)c2ccccc21 | – | 100% | –
C=CCNC(=O)C(=O)c1c[nH]c2ccccc12 | – | 158% | –

Compound | EC50 [1] | Remaining PrP-Sc level [6] | also measured
Cc1[nH]c2ccccc2c1C(=O)C(=O)Nc1cccc(Oc2ccccc2)c1 | – | – | Remaining PrP-Sc level [7]: 103%
O=C(Nc1ccc(-n2cccc2)cc1)C(=O)c1c[nH]c2ccccc12 | 6 nM | – | Activity [3]: 17.1%
Cc1csc(NC(=O)C(=O)c2c[nH]c3ccccc23)n1 | – | – | Remaining PrP-Sc level [7]: 105%
O=C(Nc1ccc(-n2cccn2)cc1)C(=O)c1c[nH]c2ccccc12 | 1 nM | – | Activity [3]: 7%
Cn1cc(C(=O)C(=O)NCc2ccccc2)c2ccccc21 | – | – | Remaining PrP-Sc level [7]: 148%
CCOc1ccc(CNC(=O)C(=O)c2c[nH]c3ccccc23)cc1 | 60 nM | – | Activity [3]: 6.5%
Cn1cc(C(=O)C(=O)Nc2cccc3ccccc23)c2ccccc21 | – | 121% | –
O=C(NCc1ccc(Oc2ccccc2)cc1)C(=O)c1c[nH]c2ccccc12 | 1030 nM | – | Remaining PrP-Sc level [7]: 17.5%
O=C(Nc1ccc(F)c(F)c1)C(=O)c1c[nH]c2ccccc12 | 320 nM | – | Activity [3]: 1.4%
O=C(Nc1cccnc1)C(=O)c1c[nH]c2ccccc12 | 1660 nM | – | Remaining PrP-Sc level [7]: 8%
O=C(Nc1ccc(OC(F)(F)F)cc1)C(=O)c1c[nH]c2ccccc12 | 380 nM | – | Activity [3]: 6.7%
COc1cccc(NC(=O)C(=O)c2cn(C)c3ccccc23)c1 | 4730 nM | 61.8% | –
Cn1cc(C(=O)C(=O)NCc2ccco2)c2ccccc21 | – | 109% | –
Cc1[nH]c2ccccc2c1C(=O)C(=O)N1CCOCC1 | – | 81.9% | –
Cc1[nH]c2ccccc2c1C(=O)C(=O)Nc1cccc(F)c1 | – | 64% | –
O=C(NCc1ccccc1)C(=O)c1c[nH]c2ccccc12 | – | 90% | –
Cc1[nH]c2ccccc2c1C(=O)C(=O)NCc1cccnc1 | – | 73.7% | –
O=C(Nc1cccc(-c2cnco2)c1)C(=O)c1c[nH]c2ccccc12 | 530 nM | – | Remaining PrP-Sc level [7]: 16.8%
COc1ccc(NC(=O)C(=O)c2c[nH]c3ccccc23)cn1 | 120 nM | – | Activity [3]: 4.9%
O=C(Nc1cccc2ccccc12)C(=O)c1c[nH]c2ccccc12 | – | 135% | –
Cc1[nH]c2ccccc2c1C(=O)C(=O)NC1CCCCC1 | – | 102% | Activity [5]: Toxic
Cn1cc(C(=O)C(=O)NCc2cccnc2)c2ccccc21 | – | – | Remaining PrP-Sc level [7]: 117%

Compound | EC50 [1] | Remaining PrP-Sc level [6] | also measured
Cc1[nH]c2ccccc2c1C(=O)C(=O)NCc1ccco1 | – | 83% | Activity [5]: Toxic
O=C(NC1CCCCC1)C(=O)c1c[nH]c2ccccc12 | – | 83.1% | –
COc1ccc(CNC(=O)C(=O)c2c[nH]c3ccccc23)cc1 | – | 104% | –
CN(C)c1ccc(NC(=O)C(=O)c2c[nH]c3ccccc23)cc1 | 26 nM | – | Activity [3]: 7.2%
CCc1cccc(NC(=O)C(=O)c2cn(C)c3ccccc23)c1 | – | 132% | –
COc1cc(NC(=O)C(=O)c2c[nH]c3ccccc23)ncn1 | 680 nM | – | Activity [3]: 23%
Cc1ccc(NC(=O)C(=O)c2c[nH]c3ccccc23)cc1C | 1200 nM | – | Activity [3]: 48.7%
O=C(Nc1cccc(Cl)c1)C(=O)c1c[nH]c2ccccc12 | 1510 nM | – | Remaining PrP-Sc level [7]: 40%
O=C(C(=O)N1CCCCC1)c1c[nH]c2ccccc12 | – | 112% | –
CSc1ccc(CNC(=O)C(=O)c2c[nH]c3ccccc23)cc1 | 40 nM | – | Activity [3]: 5.6%
Cn1cc(C(=O)C(=O)Nc2ccc(O)cc2)c2ccccc21 | 3770 nM | – | Remaining PrP-Sc level [7]: 47.3%
Cc1[nH]c2ccccc2c1C(=O)C(=O)Nc1cccc(C#N)c1 | – | 78.5% | –
O=C(Nc1ccc(C(F)(F)F)cc1)C(=O)c1c[nH]c2ccccc12 | 290 nM | – | Activity [3]: 6.1%
Cn1cc(C(=O)C(=O)N2CCCCC2)c2ccccc21 | – | – | Activity [5]: Toxic; Remaining PrP-Sc level [7]: 131%
O=C(Nc1ccc(-c2cnco2)cc1)C(=O)c1c[nH]c2ccccc12 | 19 nM | – | Activity [3]: 16.8%
COc1cc(NC(=O)C(=O)c2c(C)[nH]c3ccccc23)ncn1 | – | 69.7% | –
CCCCNC(=O)C(=O)c1cn(C)c2ccccc12 | – | 124% | –
Cc1[nH]c2ccccc2c1C(=O)C(=O)Nc1cccc2ccccc12 | – | 96.3% | –
Cn1cc(C(=O)C(=O)Nc2cccc3c(O)cccc23)c2ccccc21 | – | 114% | –
Cn1cc(C(=O)C(=O)Nc2cccc(Oc3ccccc3)c2)c2ccccc21 | – | – | Activity [5]: Toxic; Remaining PrP-Sc level [7]: 169%
